The record followed here is ChEMBL document CHEMBL1921703 (Eur J Med Chem, 2011).

Data set [1] in a line: Chemical stability of the compound in phosphate buffer at pH 8.0 assessed as half life at 250 umol/mL by HPLC analysis. Type of data set: physicochemical. The procedure, abridged: (§1)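 Each compound, added as methanol stock, was incubated in phosphate buffer at pH 2.5, 5.0, 7.4 or 8.0 (1:4 v/v) at 37 °C. Samples were taken at 0, 1, 3, 6, 12 and 24 h. Remaining ester was measured by HPLC-UV at 238 nm on C18 with methanol-water 80:20. The pseudo-first-order rate constant came from linear regression of ln(peak area) against time, and half-life followed from it.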

Data set [2] in a line: Chemical stability of the compound in phosphate buffer at pH 5 assessed as first order rate constant of compound disappearance at 250 umol/mL by HPLC analysis. Type of data set: physicochemical. The procedure, abridged: as §1
Data set [3] in a line: Chemical stability of the compound in phosphate buffer at pH 2.5 assessed as half life at 250 umol/mL by HPLC analysis. Type of data set: physicochemical. The procedure, abridged:
as §1

Data set [4] relates to Brain. The data set is described as follows: AUC (0 to t) in Kunming mouse brain at dose equivalent to 10 mg/kg, iv of naproxen administered as single dose. Type of data set: ADME, organism-based. Set-up: dose 10 mg/kg, route intravenous. To be noted: in vivo.
Data set [5] in a line: Chemical stability of the compound in phosphate buffer at pH 5 assessed as half life at 250 umol/mL by HPLC analysis. Type of data set: physicochemical. In outline: as §1
Data set [6] concerns Heart. The data set is described as follows: Drug uptake in Kunming mouse heart assessed as naproxen level at dose equivalent to 10 mg/kg, iv of naproxen administered as single dose measured by HPLC analysis. Type of data set: ADME, organism-based. Set-up: dose 10 mg/kg, route intravenous. To be noted: in vivo.
Data set [7] is described as follows: Chemical stability of the compound in phosphate buffer at pH 8.0 assessed as first order rate constant of compound disappearance at 250 umol/mL by HPLC analysis. Type of data set: physicochemical. The procedure, abridged: as §1
Data set [8] has as its system Liver. The data set is described as follows: Drug uptake in Kunming mouse liver assessed as naproxen level at dose equivalent to 10 mg/kg, iv of naproxen administered as single dose measured by HPLC analysis. Type of data set: ADME, organism-based. Set-up: dose 10 mg/kg, route intravenous. To be noted: in vivo.
Data set [9] deals with Brain. The data set is described as follows: Metabolic stability in mouse brain homogenate assessed as first order rate constant of compound disappearance at 250 umol/mL by HPLC analysis. Type of data set: ADME, tissue-based. In outline:
(§2)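 Mouse plasma, diluted with two volumes of water, or brain homogenate (1:5 w/v in cold pH 7.4 phosphate buffer) was spiked with methanol stock (1:4 v/v) and incubated at 37 °C. Aliquots taken at 0–90 min were quenched with acetonitrile and centrifuged. Remaining prodrug was measured by HPLC-UV at 238 nm. Rate constant came from ln(peak area) regression against time, and half-life followed from it.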

Data set [10] in a line: Chemical stability of the compound in phosphate buffer at pH 7.4 assessed as half life at 250 umol/mL by HPLC analysis. Type of data set: physicochemical. In outline:
as §1

The test system of data set [11] is Kidney. The data set is described as follows: Drug uptake in Kunming mouse kidney assessed as naproxen level at dose equivalent to 10 mg/kg, iv of naproxen administered as single dose measured by HPLC analysis. To be noted: in vivo. Type of data set: ADME, organism-based. Further details: dose 10 mg/kg, route intravenous; call rule not given here.
The nature of data set [12]: Chemical stability of the compound in phosphate buffer at pH 2.5 assessed as first order rate constant of compound disappearance at 250 umol/mL by HPLC analysis. Type of data set: physicochemical. The procedure, abridged:
as §1

Data set [13] has as its system Plasma. The data set is described as follows: Prodrug conversion in Kunming mouse plasma assessed as compound hydrolysis to naproxen at dose equivalent to 10 mg/kg, iv of naproxen measured by HPLC analysis. Type of data set: ADME, organism-based. Further details: dose 10 mg/kg, route intravenous. To be noted: in vivo.
Data set [14] is described as follows: Metabolic stability in mouse brain homogenate assessed as half life at 250 umol/mL by HPLC analysis. Type of data set: ADME, tissue-based. In outline:
as §2

Data set [15] deals with Plasma. The data set is described as follows: Metabolic stability in mouse plasma assessed as first order rate constant of compound disappearance at 250 umol/mL by HPLC analysis. Type of data set: ADME, cell-free. In outline:
as §2

A short description of data set [16]: Chemical stability of the compound in phosphate buffer at pH 7.4 assessed as first order rate constant of compound disappearance at 250 umol/mL by HPLC analysis. Type of data set: physicochemical. In outline:
as §1

Data set [17] has as its system Muscle tissue. The data set is described as follows: Drug uptake in Kunming mouse muscle assessed as naproxen level at dose equivalent to 10 mg/kg, iv of naproxen administered as single dose measured by HPLC analysis. Type of data set: ADME, organism-based. Further details: dose 10 mg/kg, route intravenous. To be noted: in vivo.
The test system of data set [18] is Brain. The data set is described as follows: Prodrug conversion in mouse brain homogenate assessed as naproxen release at 250 uM/mL by HPLC analysis. Type of data set: ADME, tissue-based. To be noted: in vitro, TDE = time-dependent effect. In outline:
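Prodrugs were incubated at 37 °C for up to 90 min in mouse brain homogenate (1:5 w/v in pH 7.4 phosphate buffer). […] Peak areas were normalised to the reference prodrug peak at 15 min, SD n = 3.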

Data set [19] concerns Plasma. The data set is described as follows: AUC (0 to t) in Kunming mouse plasma at dose equivalent to 10 mg/kg, iv of naproxen administered as single dose. Further details: dose 10 mg/kg, route intravenous. To be noted: in vivo. Type of data set: ADME, organism-based.
The nature of data set [20]: Metabolic stability in mouse plasma assessed as half life at 250 umol/mL by HPLC analysis. Type of data set: ADME, cell-free. The procedure, abridged: as §2
A short description of data set [21]: in vivo. To be noted: Kunming, mouse, brain, iv, 10 mg/kg.
A short description of data set [22]: in vivo. To be noted: Kunming, mouse, brain, iv, 10 mg/kg. The source holds these as a separate data set.
Data set [23] is described as follows: in vivo. To be noted: Kunming, mouse, brain, iv, 10 mg/kg. This is another data set of the same source.

Structures are written as SMILES.

`COc1ccc2cc([C@H](C)C(=O)OC[C@H]3O[C@H](O)[C@H](O)[C@@H](O)[C@@H]3O)ccc2c1`: the half-life at 250 umol/mL in data set [1] was 23.8 h; in [3], 53.3 h; in [5], 107 h; in data set [10] it was 114 h; in data set [14], 1.68 h; in data set [20] it was 1.48 h. For the same compound, the Activity turned out to be 0.645 ×10⁻² /hr in data set [2]; 2.91 ×10⁻² /hr in data set [7]; 0.683 ×10⁻² /min in data set [9]; 1.3 ×10⁻² /hr in [12]; 0.782 ×10⁻² /min in data set [15]; 0.607 ×10⁻² /hr in data set [16]. The AUCt in data set [4] amounted to 3930.87 µg·min/g; in data set [19], 10353.27 µg/min/mL. Also, the Drug uptake result in data set [6], in data set [8], in data set [11] and in data set [17] was “Active” each time. Further, the Drug metabolism result in data set [13] is reported as “Active”; in data set [18], “tde”.
`COc1ccc2cc([C@H](C)C(=O)OCC/C(SSCc3ccccc3)=C(\C)N(C)C=O)ccc2c1`: the half-life at 250 umol/mL in data set [1] is 33.8 h; in data set [3] it was 13.7 h; in data set [5] it was 24.7 h; in data set [10] it was 62.4 h; in data set [14] it was 0.418 h; in data set [20], 0.987 h. Besides, the Activity in data set [2] worked out at 2.81 ×10⁻² /hr; in data set [7], 2.05 ×10⁻² /hr; in data set [9], 2.76 ×10⁻² /min; in [12] it was 5.05 ×10⁻² /hr; in data set [15], 1.17 ×10⁻² /min; in [16], 1.11 ×10⁻² /hr. The AUCt is 3307.75 µg·min/g in data set [4] and 8834.7 µg/min/mL in data set [19]. The Drug uptake entry in [6], in [8], in data set [11] and in data set [17] was “Active” in each case. In addition, the results for the Drug metabolism result in data set [13] and in data set [18] were “Active” and “tde”, respectively.
Regarding `COc1ccc2cc([C@H](C)C(=O)OCC/C(SSCc3ccccc3)=C(\C)N(C=O)CC(=O)OC[C@H]3O[C@H](O)[C@H](O)[C@@H](O)[C@@H]3O)ccc2c1`, the half-life at 250 umol/mL is 19.5 h in data set [1]; 20.4 h in [3]; 24.1 h in [5]; 30.1 h in [10]; 0.312 h in data set [14]; 0.755 h in [20]. Further, the Activity is 2.87 ×10⁻² /hr in [2]; 3.56 ×10⁻² /hr in data set [7]; 3.71 ×10⁻² /min in [9]; 3.39 ×10⁻² /hr in [12]; 1.53 ×10⁻² /min in data set [15]; 2.3 ×10⁻² /hr in data set [16]. Also, the AUCt in data set [4] was found to be 5669.45 µg·min/g; in data set [19] it was 13348.87 µg/min/mL. Moreover, the Drug uptake entry in data set [6], in data set [8], in data set [11] and in data set [17] was “Active” in each case. Moreover, the Drug metabolism result in [13] is reported as “Active”; in data set [18] it was “tde”.
Consider `COc1ccc2cc([C@H](C)C(=O)OCC/C(SSC(C)C)=C(\C)N(C=O)CC(=O)OC[C@H]3O[C@H](O)[C@H](O)[C@@H](O)[C@@H]3O)ccc2c1`, for which the half-life at 250 umol/mL is 28.6 h in [1]; 21.7 h in data set [3]; 34 h in data set [5]; 51 h in [10]; 0.343 h in data set [14]; 0.792 h in data set [20]. In addition, the Activity amounted to 2.04 ×10⁻² /hr in [2]; 2.42 ×10⁻² /hr in data set [7]; 3.37 ×10⁻² /min in [9]; 3.19 ×10⁻² /hr in data set [12]; 1.46 ×10⁻² /min in [15]; 1.36 ×10⁻² /hr in [16]. The AUCt in [4] was determined as 6140.77 µg·min/g; in data set [19], 16185.44 µg/min/mL. The Drug uptake entry in [6], in [8], in data set [11] and in data set [17] was “Active” throughout. For the same compound, the Drug metabolism entry is “Active” in data set [13] and “tde” in data set [18].
With `CCSS/C(CCOC(=O)[C@@H](C)c1ccc2cc(OC)ccc2c1)=C(/C)N(C=O)CC(=O)OC[C@H]1O[C@H](O)[C@H](O)[C@@H](O)[C@@H]1O`, the half-life at 250 umol/mL was 25 h in data set [1]; 16 h in [3]; 23.5 h in data set [5]; 27.2 h in data set [10]; 0.243 h in [14]; 0.657 h in data set [20]. The Activity in data set [2] worked out at 2.95 ×10⁻² /hr; in data set [7], 2.77 ×10⁻² /hr; in data set [9], 4.74 ×10⁻² /min; in data set [12] it was 4.34 ×10⁻² /hr; in data set [15], 1.77 ×10⁻² /min; in [16], 2.55 ×10⁻² /hr. For the same compound, the AUCt in [4] was 4716.88 µg·min/g; in data set [19], 12914.16 µg/min/mL. Further, the Drug uptake entry in data set [6], in data set [8], in [11] and in [17] was “Active” in each case. The figures for the Drug metabolism entry in [13] and in [18] were “Active” and “tde”, respectively.
On to `COc1ccc2cc([C@H](C)C(=O)O)ccc2c1` [NAPROXEN], for which the concentration in [21] peaked (Cmax) at 17100 ng/g. Moreover, the MRT in data set [22] was 1.41 h. Besides, the Tmax in data set [23] is 0.75 h. In addition, the AUCt in data set [19] stood at 3812.35 µg/min/mL.
